Measured values published in ChEMBL document CHEMBL3352384, “Synthesis and biological activity of new salicylanilide N,N-disubstituted carbamates and thiocarbamates” (Bioorg Med Chem, 2014).
Converted amounts (≈) assume the structure as drawn.

Columns and labels:
Mycobacterium kansasii [1] = test: Antimycobacterial activity against clinical isolate Mycobacterium kansasii 6509/96 assessed as complete growth inhibition after 14 days; type: functional; conditions: 6509/96, 336 h
Outline: (§1)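 Dilutions of M. kansasii inoculum were 10-4 for strain 235/80 and 10-5 for clinical isolate 6509/96. MIC was the lowest concentration giving complete growth inhibition, run in quadruplicate and repeated twice.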

[2] = test system: Mycobacterium tuberculosis; test: Antimycobacterial activity against Mycobacterium tuberculosis H37Rv 331/88 assessed as complete growth inhibition after 14 days; type: functional; conditions: H37Rv 331/88, 336 h
Outline: (§2)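 M. tuberculosis 331/88 (H37Rv) inoculum diluted 10-3, M. avium 330/88 diluted 10-5. MIC is the lowest concentration giving complete growth inhibition. Isoniazid and p-aminosalicylic acid as references. Quadruplicate, repeated twice.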

[3] = Selectivity index, ratio of IC50 for human HepG2 cells to MIC for atypical mycobacteria
Outline: (§3)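 Selectivity index = HepG2 IC50 / MIC. HepG2 cells (passage 3–4) grown in Eagle's MEM with 10% FBS, L-glutamine and non-essential amino acids. Compounds added from DMSO, eight concentrations in triplicate, tetrazolium-reduction colorimetric read-out. IC50 is the concentration reducing viability to 50% of control; 10% DMSO as 0% viability.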

[4] = test system: Trichophyton mentagrophytes; test: Antimicrobial activity against Trichophyton mentagrophytes 445 after 120 hrs by microdilution method; type: functional; conditions: Trichophyton mentagrophytes, 445, 120 h
Outline: (§4)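 Broth microdilution in RPMI 1640 with glutamine, with fluconazole and amphotericin B as references. For filamentous fungi, MIC is expressed as the IC50, i.e. the concentration giving 50% growth reduction versus control. Each determination was done twice.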

Staphylococcus aureus [5] = test: Antimicrobial activity against Staphylococcus aureus CCM 4516/08 after 24 hrs by microdilution method; type: functional; conditions: CCM 4516/08, 24 h
Outline: (§5)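 Mueller-Hinton broth microdilution; compounds dissolved in DMSO, final concentrations 500 to 0.49 µM. […] Benzylpenicillin and bacitracin as comparators. Each determination done twice.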

Mycobacterium kansasii [6] = test: Antimycobacterial activity against clinical isolate Mycobacterium kansasii 6509/96 assessed as complete growth inhibition after 21 days; type: functional; conditions: 6509/96, 504 h; outline: as §1
[7] = Inhibition of Mycobacterium tuberculosis H37Rv isocitrate lyase assessed as glyoxylate phenyl hydrazone formation at 10 uM
Staphylococcus aureus [8] = test: Antimicrobial activity against Staphylococcus aureus CCM 4516/08 after 48 hrs by microdilution method; type: functional; conditions: CCM 4516/08, 48 h; outline: as §5
Mycobacterium kansasii [9] = test: Antimycobacterial activity against clinical isolate Mycobacterium kansasii 6509/96 assessed as complete growth inhibition after 7 days; type: functional; conditions: 6509/96, 168 h; outline: as §1
[10] = test system: Mycobacterium tuberculosis; test: Antimycobacterial activity against Mycobacterium tuberculosis H37Rv 331/88 assessed as complete growth inhibition after 21 days; type: functional; conditions: H37Rv 331/88, 504 h; outline: as §2
Enterococcus sp. [11] = test: Antimicrobial activity against Enterococcus sp. J 14365/08 after 48 hrs by microdilution method; type: functional; conditions: J 14365/08, 48 h
Outline: (§6)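 Broth microdilution in Mueller-Hinton broth, compounds dissolved in DMSO, final concentrations 500 to 0.49 µM. Benzylpenicillin and bacitracin were run as comparators. MIC was taken as 95% (IC95) or greater growth reduction versus control. Each determination was done twice.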

Mycobacterium avium [12] = test: Antimycobacterial activity against Isoniazid, rifampicin, ofloxacin and ethambutol-resistant Mycobacterium avium 330/88 assessed as complete growth inhibition after 14 days; type: functional; conditions: 330/88, 336 h; outline: as §2
[13] = test system: Staphylococcus epidermidis; test: Antimicrobial activity against Staphylococcus epidermidis H 6966/08 after 24 hrs by microdilution method; type: functional; conditions: H 6966/08, 24 h; outline: as §6
[14] = Selectivity index, ratio of IC50 for human HepG2 cells to MIC for Trichophyton mentagrophytes 445
Mycobacterium kansasii [15] = test: Antimycobacterial activity against Mycobacterium kansasii 235/80 assessed as complete growth inhibition after 7 days; type: functional; conditions: 235/80, 168 h; outline: as §1
[16] = Selectivity index, ratio of IC50 for human HepG2 cells to MIC for Mycobacterium tuberculosis H37Rv; type: toxicity, cell-based; conditions: read-out: Selectivity Index
Outline: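 Selectivity index = HepG2 IC50 / MIC. HepG2 cells (passage 3–4) grown in Eagle's MEM with 10% FBS, L-glutamine and non-essential amino acids. Compounds added from DMSO, eight concentrations in triplicate, tetrazolium-reduction colorimetric read-out.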

[17] = test system: Trichophyton mentagrophytes; test: Antimicrobial activity against Trichophyton mentagrophytes 445 after 72 hrs by microdilution method; type: functional; conditions: Trichophyton mentagrophytes, 445, 72 h; outline: as §4
[18] = Selectivity index, ratio of IC50 for human HepG2 cells to MIC for methicillin-resistant Staphylococcus aureus H 5996/08; outline: as §3
Mycobacterium kansasii [19] = test: Antimycobacterial activity against Mycobacterium kansasii 235/80 assessed as complete growth inhibition after 14 days; type: functional; conditions: 235/80, 336 h; outline: as §1
HepG2 = test: Cytotoxicity against human HepG2 cells assessed as reduction in cell viability after 24 hrs by MTS assay; type: cell-based; conditions: HepG2, 24 h
Outline: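 HepG2 hepatocellular carcinoma cells (passage 3–4) were grown in Eagle's MEM with 10% FBS, 1% L-glutamine and non-essential amino acids. Compounds were added from DMSO at eight concentrations in triplicate, with 10% DMSO as the 0% viability control. Viability was read by tetrazolium salt reduction (CellTiter 96 AQueous One). IC50 is the concentration reducing viability to 50% of control.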

Mycobacterium kansasii [20] = test: Antimycobacterial activity against Mycobacterium kansasii 235/80 assessed as complete growth inhibition after 21 days; type: functional; conditions: 235/80, 504 h; outline: as §1
Mycobacterium avium [21] = test: Antimycobacterial activity against Isoniazid, rifampicin, ofloxacin and ethambutol-resistant Mycobacterium avium 330/88 assessed as complete growth inhibition after 21 days; type: functional; conditions: 330/88, 504 h; outline: as §2
[22] = test system: Staphylococcus epidermidis; test: Antimicrobial activity against Staphylococcus epidermidis H 6966/08 after 48 hrs by microdilution method; type: functional; conditions: H 6966/08, 48 h; outline: as §6
Staphylococcus aureus [23] = test: Antimicrobial activity against methicillin-resistant Staphylococcus aureus H 5996/08 after 24 hrs by microdilution method; type: functional; conditions: H 5996/08, 24 h; outline: as §5
Staphylococcus aureus [24] = test: Antimicrobial activity against methicillin-resistant Staphylococcus aureus H 5996/08 after 48 hrs by microdilution method; type: functional; conditions: H 5996/08, 48 h; outline: as §5
Enterococcus sp. [25] = test: Antimicrobial activity against Enterococcus sp. J 14365/08 after 24 hrs by microdilution method; type: functional; conditions: J 14365/08, 24 h; outline: as §6

| SMILES | MIC (Mycobacterium kansasii [1]) [µM] | MIC [2] [µM] | Selectivity Index [3] | MIC [4] [µM] | MIC (Staphylococcus aureus [5]) [µM] | MIC (Mycobacterium kansasii [6]) [µM] | inhibition [7] [%] | MIC (Staphylococcus aureus [8]) [µM] | MIC (Mycobacterium kansasii [9]) [µM] | MIC [10] [µM] | MIC (Enterococcus sp. [11]) [µM] | MIC [13] [µM] | Selectivity Index [14] | MIC [17] [µM] | Selectivity Index [18] | IC50 (HepG2) [µM] | MIC [22] [µM] | MIC (Staphylococcus aureus [23]) [µM] | MIC (Staphylococcus aureus [24]) [µM] | MIC (Enterococcus sp. [25]) [µM] | further results |
| --- | --- | --- | --- | --- | --- | --- | --- | --- | --- | --- | --- | --- | --- | --- | --- | --- | --- | --- | --- | --- | --- |
| CN(C)C(=S)Oc1ccc(Cl)cc1C(=O)Nc1ccc(Br)cc1 | 32 (≈ 13.2 µg/mL) | 8 (≈ 3.31 µg/mL) | 2.7 | 1.95 (≈ 0.807 µg/mL) | 0.49 (≈ 0.203 µg/mL) | 32 (≈ 13.2 µg/mL) | 11 | 0.49 (≈ 0.203 µg/mL) | 16 (≈ 6.62 µg/mL) | 8 (≈ 3.31 µg/mL) | > 500 | 0.49 (≈ 0.203 µg/mL) | 843.9 | 1.95 (≈ 0.807 µg/mL) | 174.8 | 85.6 | 0.49 (≈ 0.203 µg/mL) | 0.49 (≈ 0.203 µg/mL) | 0.49 (≈ 0.203 µg/mL) | > 500 | MIC (Mycobacterium avium [12]): 16 µM (≈ 6.62 µg/mL); MIC (Mycobacterium kansasii [15]): 16 µM (≈ 6.62 µg/mL); selectivity ratio [16]: 10.7; MIC (Mycobacterium kansasii [19]): 16 µM (≈ 6.62 µg/mL); MIC (Mycobacterium kansasii [20]): 16 µM (≈ 6.62 µg/mL); MIC (Mycobacterium avium [21]): 16 µM (≈ 6.62 µg/mL) |
| CC1(C)S[C@@H]2[C@H](NC(=O)Cc3ccccc3)C(=O)N2[C@H]1C(=O)O [PENICILLIN G] | – | – | – | – | 0.98 (≈ 0.328 µg/mL) | – | – | 0.98 (≈ 0.328 µg/mL) | – | – | 15.6 (≈ 5.22 µg/mL) | 250 (≈ 83.6 µg/mL) | – | – | >10.2 | > 10000 | 250 (≈ 83.6 µg/mL) | 62.5 (≈ 20.9 µg/mL) | 125 (≈ 41.8 µg/mL) | 7.81 (≈ 2.61 µg/mL) | – |
| C[C@@H]1[C@H](O)[C@@H](C)/C=C/C=C/C=C/C=C/C=C/C=C/C=C/[C@H](O[C@@H]2O[C@H](C)[C@@H](O)[C@H](N)[C@@H]2O)C[C@@H]2O[C@](O)(C[C@@H](O)C[C@@H](O)[C@H](O)CC[C@@H](O)C[C@@H](O)CC(=O)O[C@H]1C)C[C@H](O)[C@H]2C(=O)O [AMPHOTERICIN B] | – | – | – | 1.95 (≈ 1.8 µg/mL) | – | – | – | – | – | – | – | – | 1.3 | 1.95 (≈ 1.8 µg/mL) | – | 2.5 | – | – | – | – | – |
| CN(C)C(=S)Oc1ccc(Cl)cc1C(=O)Nc1ccc(Cl)cc1 | 16 (≈ 5.91 µg/mL) | 4 (≈ 1.48 µg/mL) | 5.2 | 1.95 (≈ 0.72 µg/mL) | 3.9 (≈ 1.44 µg/mL) | 16 (≈ 5.91 µg/mL) | 6 | 7.81 (≈ 2.88 µg/mL) | 16 (≈ 5.91 µg/mL) | 8 (≈ 2.95 µg/mL) | > 125 | 7.81 (≈ 2.88 µg/mL) | 442.8 | 1.95 (≈ 0.72 µg/mL) | 21.4 | 83.5 | 31.2 (≈ 11.5 µg/mL) | 3.9 (≈ 1.44 µg/mL) | 7.81 (≈ 2.88 µg/mL) | 125 (≈ 46.2 µg/mL) | MIC (Mycobacterium avium [12]): 16 µM (≈ 5.91 µg/mL); MIC (Mycobacterium kansasii [15]): 8 µM (≈ 2.95 µg/mL); selectivity ratio [16]: 10.4; MIC (Mycobacterium kansasii [19]): 16 µM (≈ 5.91 µg/mL); MIC (Mycobacterium kansasii [20]): 16 µM (≈ 5.91 µg/mL); MIC (Mycobacterium avium [21]): 16 µM (≈ 5.91 µg/mL) |
| CN(C)C(=S)Oc1ccc(Cl)cc1C(=O)Nc1ccc(C(F)(F)F)cc1 | 32 (≈ 12.9 µg/mL) | 4 (≈ 1.61 µg/mL) | 2.1 | 500 (≈ 201 µg/mL) | 7.81 (≈ 3.15 µg/mL) | 32 (≈ 12.9 µg/mL) | 12 | 7.81 (≈ 3.15 µg/mL) | 16 (≈ 6.45 µg/mL) | 4 (≈ 1.61 µg/mL) | > 500 | 31.2 (≈ 12.6 µg/mL) | <1 | 500 (≈ 201 µg/mL) | 8.6 | 67.3 | 31.2 (≈ 12.6 µg/mL) | 7.81 (≈ 3.15 µg/mL) | 7.81 (≈ 3.15 µg/mL) | > 500 | MIC (Mycobacterium avium [12]): 16 µM (≈ 6.45 µg/mL); MIC (Mycobacterium kansasii [15]): 16 µM (≈ 6.45 µg/mL); selectivity ratio [16]: 16.8; MIC (Mycobacterium kansasii [19]): 32 µM (≈ 12.9 µg/mL); MIC (Mycobacterium kansasii [20]): 32 µM (≈ 12.9 µg/mL); MIC (Mycobacterium avium [21]): 16 µM (≈ 6.45 µg/mL) |
